{"source": "ChEMBL document CHEMBL3091313", "about": "“Amino acids derived benzoxazepines: design, synthesis and antitumor activity” (Bioorg Med Chem Lett, 2013)", "key": {"MDA-MB-231 [1]": {"test_system": "MDA-MB-231", "experiment": "Antiproliferative activity against human MDA-MB-231 cells after 24 hrs by MTT assay", "assay_type": "functional, cell-based", "conditions": "MDA-MB-231, 24 h", "procedure,_shortened": "(§1)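 MCF-7 (ER+ve) and MDA-MB-231 (ER-ve) breast cancer cells were exposed to compound or vehicle. Viability was read by MTT and expressed as % cell death versus vehicle, with 4-hydroxytamoxifen as positive control. IC50 came from three independent experiments, each in triplicate.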"}, "MCF7 [2]": {"test_system": "MCF7", "experiment": "Antiproliferative activity against human MCF7 cells after 24 hrs by MTT assay", "assay_type": "functional, cell-based", "conditions": "MCF7, 24 h", "procedure,_shortened": "as §1"}, "[3]": {"experiment": "Safety index, ratio of IC50 for HEK293 cells to IC50 for human MCF7 cells", "assay_type": "toxicity, cell-based", "conditions": "HEK293 cells versus MCF7 cells, read-out: Ratio IC50", "procedure,_shortened": "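Cell death was assessed by MTT assay after 72 h exposure. The ratio was calculated as the HEK-293 IC50 divided by the MCF-7 EC50.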"}, "MCF7 [4]": {"test_system": "MCF7", "experiment": "Antiproliferative activity against human MCF7 cells after 72 hrs by MTT assay", "assay_type": "functional, cell-based", "conditions": "MCF7, 72 h", "procedure,_shortened": "as §1"}, "HEK293": {"test_system": "HEK293", "experiment": "Cytotoxicity against HEK293 cells after 24 hrs by MTT assay", "assay_type": "cell-based", "conditions": "Homo sapiens, HEK293, 72 h; in the assay text read “after 72 hrs” for “after 24 hrs”"}, "MCF7 [5]": {"test_system": "MCF7", "experiment": "Antiproliferative activity against human MCF7 cells after 48 hrs by MTT assay", "assay_type": "functional, cell-based", "conditions": "MCF7, 48 h", "procedure,_shortened": "as §1"}, "MDA-MB-231 [6]": {"test_system": "MDA-MB-231", "experiment": "Antiproliferative activity against human MDA-MB-231 cells after 72 hrs by MTT assay", "assay_type": "functional, cell-based", "conditions": "MDA-MB-231, 72 h", "procedure,_shortened": "as §1"}, "MDA-MB-231 [7]": {"test_system": "MDA-MB-231", "experiment": "Antiproliferative activity against human MDA-MB-231 cells after 48 hrs by MTT assay", "assay_type": "functional, cell-based", "conditions": "MDA-MB-231, 48 h", "procedure,_shortened": "as §1"}}}
{"smiles": "CCN(CC)CCOc1ccc(CN2Cc3ccccc3OC[C@@H]2Cc2ccc(OC)cc2)cc1", "values": [{"measurement": "IC50", "setting": "MDA-MB-231 [1]", "value": 18.6, "unit": "µM"}, {"measurement": "IC50", "setting": "MCF7 [2]", "value": 14.5, "unit": "µM"}]}
{"smiles": "COc1cccc2c1OC[C@H](Cc1ccc(OCCN3CCCCCC3)cc1)N(S(=O)(=O)c1ccc(C)cc1)C2", "values": [{"measurement": "IC50", "setting": "MDA-MB-231 [1]", "value": "> 20", "unit": "µM"}, {"measurement": "IC50", "setting": "MCF7 [2]", "value": "> 20", "unit": "µM"}]}
{"smiles": "COc1ccc(C[C@H]2COc3ccccc3CN2Cc2ccc(OCCN(C)C)cc2)cc1", "values": [{"measurement": "IC50", "setting": "MDA-MB-231 [1]", "value": "> 20", "unit": "µM"}, {"measurement": "IC50", "setting": "MCF7 [2]", "value": "> 20", "unit": "µM"}]}
{"smiles": "COc1ccc(C[C@H]2COc3ccccc3CN2Cc2ccc(OCCN3CCCCCC3)cc2)cc1", "values": [{"measurement": "IC50", "setting": "MDA-MB-231 [1]", "value": "> 20", "unit": "µM"}, {"measurement": "IC50", "setting": "MCF7 [2]", "value": "> 20", "unit": "µM"}]}
{"smiles": "COc1ccc(C[C@H]2COc3ccccc3CN2Cc2ccc(O)cc2)cc1", "values": [{"measurement": "IC50", "setting": "MDA-MB-231 [1]", "value": 13.2, "unit": "µM"}, {"measurement": "IC50", "setting": "MCF7 [2]", "value": 10.3, "unit": "µM"}]}
{"smiles": "COc1cccc2c1OC[C@H](Cc1ccc(OCCN3CCOCC3)cc1)N(S(=O)(=O)c1ccc(C)cc1)C2", "values": [{"measurement": "IC50", "setting": "MDA-MB-231 [1]", "value": "> 20", "unit": "µM"}, {"measurement": "IC50", "setting": "MCF7 [2]", "value": "> 20", "unit": "µM"}]}
{"smiles": "COc1ccc(C[C@H]2COc3ccccc3CN2Cc2ccc(OCCN3CCCC3)cc2)cc1", "values": [{"measurement": "IC50", "setting": "MDA-MB-231 [1]", "value": 15.7, "unit": "µM"}, {"measurement": "IC50", "setting": "MCF7 [2]", "value": 12.5, "unit": "µM"}]}
{"smiles": "COc1ccc(C[C@H]2COc3ccccc3CN2Cc2ccc(OCCN3CCCCC3)cc2)cc1", "values": [{"measurement": "IC50", "setting": "MDA-MB-231 [1]", "value": "> 20", "unit": "µM"}, {"measurement": "IC50", "setting": "MCF7 [2]", "value": "> 20", "unit": "µM"}]}
{"smiles": "Cc1ccc(S(=O)(=O)N2Cc3ccccc3OCC2Cc2ccc(O)cc2)cc1", "note": "(stereo not drawn)", "values": [{"measurement": "selectivity ratio", "setting": "[3]", "value": 3}, {"measurement": "IC50", "setting": "MCF7 [4]", "value": 10, "unit": "µM"}, {"measurement": "IC50", "setting": "HEK293", "value": 30, "unit": "µM"}]}
{"smiles": "CCC(=C(c1ccc(O)cc1)c1ccc(OCCN(C)C)cc1)c1ccccc1", "values": [{"measurement": "IC50", "setting": "MDA-MB-231 [1]", "value": 10.4, "unit": "µM"}, {"measurement": "IC50", "setting": "MCF7 [2]", "value": 7.2, "unit": "µM"}]}
{"smiles": "CCN(CC)CCOc1ccc(C[C@H]2COc3c(cccc3OC)CN2S(=O)(=O)c2ccc(C)cc2)cc1", "values": [{"measurement": "IC50", "setting": "MDA-MB-231 [1]", "value": "> 20", "unit": "µM"}, {"measurement": "IC50", "setting": "MCF7 [2]", "value": "> 20", "unit": "µM"}]}
{"smiles": "COc1ccc2c(c1)CN(S(=O)(=O)c1ccc(C)cc1)[C@@H](CC(C)C)CO2", "values": [{"measurement": "IC50", "setting": "MDA-MB-231 [1]", "value": "> 20", "unit": "µM"}, {"measurement": "IC50", "setting": "MCF7 [2]", "value": "> 20", "unit": "µM"}]}
{"smiles": "Cc1ccc(S(=O)(=O)N2Cc3ccccc3OC[C@@H]2Cc2ccc(OCCN3CCCCC3)cc2)cc1", "values": [{"measurement": "IC50", "setting": "MCF7 [5]", "value": 4.31, "unit": "µM"}, {"measurement": "IC50", "setting": "MDA-MB-231 [1]", "value": 10.2, "unit": "µM"}, {"measurement": "IC50", "setting": "MCF7 [4]", "value": 3.23, "unit": "µM"}, {"measurement": "IC50", "setting": "MCF7 [2]", "value": 9.62, "unit": "µM"}, {"measurement": "IC50", "setting": "MDA-MB-231 [6]", "value": 4.2, "unit": "µM"}, {"measurement": "IC50", "setting": "MDA-MB-231 [7]", "value": 5.12, "unit": "µM"}]}
{"smiles": "COc1ccc2c(c1)CN(S(=O)(=O)c1ccc(C)cc1)[C@@H](Cc1c[nH]c3ccccc13)CO2", "values": [{"measurement": "IC50", "setting": "MDA-MB-231 [1]", "value": "> 20", "unit": "µM"}, {"measurement": "IC50", "setting": "MCF7 [2]", "value": "> 20", "unit": "µM"}]}
{"smiles": "COc1ccc2c(c1)OC[C@H](Cc1ccc(O)cc1)N(S(=O)(=O)c1ccc(C)cc1)C2", "values": [{"measurement": "IC50", "setting": "MDA-MB-231 [1]", "value": "> 20", "unit": "µM"}, {"measurement": "IC50", "setting": "MCF7 [2]", "value": "> 20", "unit": "µM"}]}
{"smiles": "COc1cccc2c1OC[C@H](Cc1ccc(OCCN(C)C)cc1)N(S(=O)(=O)c1ccc(C)cc1)C2", "values": [{"measurement": "IC50", "setting": "MDA-MB-231 [1]", "value": "> 20", "unit": "µM"}, {"measurement": "IC50", "setting": "MCF7 [2]", "value": "> 20", "unit": "µM"}]}
{"smiles": "COc1ccc(C[C@H]2COc3ccccc3CN2C(=O)OC(C)(C)C)cc1", "values": [{"measurement": "IC50", "setting": "MDA-MB-231 [1]", "value": "> 20", "unit": "µM"}, {"measurement": "IC50", "setting": "MCF7 [2]", "value": "> 20", "unit": "µM"}]}
{"smiles": "COc1ccc(C[C@H]2COc3ccccc3CN2)cc1", "values": [{"measurement": "IC50", "setting": "MDA-MB-231 [1]", "value": "> 20", "unit": "µM"}, {"measurement": "IC50", "setting": "MCF7 [2]", "value": "> 20", "unit": "µM"}]}
{"smiles": "COc1cccc2c1OC[C@H](Cc1ccc(OCCN3CCCC3)cc1)N(S(=O)(=O)c1ccc(C)cc1)C2", "values": [{"measurement": "IC50", "setting": "MDA-MB-231 [1]", "value": "> 20", "unit": "µM"}, {"measurement": "IC50", "setting": "MCF7 [2]", "value": "> 20", "unit": "µM"}]}
